According to ChEMBL document CHEMBL3297713, “Discovery, optimization, and biological evaluation of 5-(2-(trifluoromethyl)phenyl)indazoles as a novel class of transient receptor potential A1 (TRPA1) antagonists” (J Med Chem, 2014):

Key:
[1] = biological target: Transient receptor potential cation channel subfamily A member 1 (Homo sapiens, UniProt O75762); experiment: Antagonist activity at human TRPA1 expressed in CHO-TREX cells assessed as inhibition of cinnamaldehyde-induced calcium flux incubated 10 mins prior to cinnamaldehyde addition by FLIPR assay relative to control; format: cell-based
Chain of Transient receptor potential cation channel subfamily A member 1 (Homo sapiens, UniProt O75762) (O75762 whole entry): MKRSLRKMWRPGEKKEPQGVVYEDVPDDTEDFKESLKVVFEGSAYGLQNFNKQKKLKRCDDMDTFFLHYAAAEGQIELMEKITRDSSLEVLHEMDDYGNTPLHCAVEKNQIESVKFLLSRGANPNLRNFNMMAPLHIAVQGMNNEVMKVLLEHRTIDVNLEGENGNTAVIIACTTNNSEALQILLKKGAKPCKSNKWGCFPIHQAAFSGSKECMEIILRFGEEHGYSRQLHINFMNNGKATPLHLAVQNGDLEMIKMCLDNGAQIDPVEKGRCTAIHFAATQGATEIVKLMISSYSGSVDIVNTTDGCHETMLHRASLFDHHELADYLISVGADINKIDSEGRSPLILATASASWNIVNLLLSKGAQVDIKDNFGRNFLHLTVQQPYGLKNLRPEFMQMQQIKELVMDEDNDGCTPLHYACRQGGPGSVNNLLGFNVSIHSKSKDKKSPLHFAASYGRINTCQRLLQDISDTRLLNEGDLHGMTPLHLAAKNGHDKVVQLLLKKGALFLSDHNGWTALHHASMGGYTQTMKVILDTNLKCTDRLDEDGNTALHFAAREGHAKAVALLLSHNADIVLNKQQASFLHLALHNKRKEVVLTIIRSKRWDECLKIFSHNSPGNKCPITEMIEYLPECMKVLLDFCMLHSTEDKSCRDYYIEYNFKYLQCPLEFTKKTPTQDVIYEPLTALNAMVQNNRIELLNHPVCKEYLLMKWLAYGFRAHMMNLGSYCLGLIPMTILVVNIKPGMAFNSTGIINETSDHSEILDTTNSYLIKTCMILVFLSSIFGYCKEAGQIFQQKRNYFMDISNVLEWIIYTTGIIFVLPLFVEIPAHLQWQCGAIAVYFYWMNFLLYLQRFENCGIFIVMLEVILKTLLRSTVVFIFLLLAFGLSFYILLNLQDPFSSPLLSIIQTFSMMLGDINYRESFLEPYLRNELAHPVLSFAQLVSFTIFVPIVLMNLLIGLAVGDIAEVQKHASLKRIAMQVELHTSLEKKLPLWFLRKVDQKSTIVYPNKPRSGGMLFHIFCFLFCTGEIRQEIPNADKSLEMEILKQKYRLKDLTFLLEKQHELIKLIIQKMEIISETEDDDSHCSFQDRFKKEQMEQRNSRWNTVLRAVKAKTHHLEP
Procedure, shortened: (§1)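 TRPA1-expressing CHO-TREX cells, channel expression induced with tetracycline (0.5 µg/mL human, 1 µg/mL mouse or rat). Cells loaded with Fluo4-AM for 90 min at room temperature, washed, then test agent added in HBSS/20 mM HEPES/2.5 mM probenecid/0.1% BSA. Agonist added 10 min later at EC80: human cinnamaldehyde 30 µM, AITC 2.5 µM, dibenzoxazepine-carboxamide 5 nM; rat and mouse cinnamaldehyde 40 µM. FLIPR calcium flux; mean of triplicates fitted to sigmoidal dose-response curves.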

[2] = biological target: Transient receptor potential cation channel subfamily V member 1 (Homo sapiens, UniProt Q8NER1); experiment: Antagonist activity at human TRPV1 expressed in CHOK1 cells assessed as inhibition of capsaicin-induced calcium flux incubated 10 mins prior to capsaicin addition by FLIPR assay relative to control; format: cell-based, CHO-K1; conditions: for inhibition: CHO-K1
Chain of Transient receptor potential cation channel subfamily V member 1 (Q8NER1 whole entry): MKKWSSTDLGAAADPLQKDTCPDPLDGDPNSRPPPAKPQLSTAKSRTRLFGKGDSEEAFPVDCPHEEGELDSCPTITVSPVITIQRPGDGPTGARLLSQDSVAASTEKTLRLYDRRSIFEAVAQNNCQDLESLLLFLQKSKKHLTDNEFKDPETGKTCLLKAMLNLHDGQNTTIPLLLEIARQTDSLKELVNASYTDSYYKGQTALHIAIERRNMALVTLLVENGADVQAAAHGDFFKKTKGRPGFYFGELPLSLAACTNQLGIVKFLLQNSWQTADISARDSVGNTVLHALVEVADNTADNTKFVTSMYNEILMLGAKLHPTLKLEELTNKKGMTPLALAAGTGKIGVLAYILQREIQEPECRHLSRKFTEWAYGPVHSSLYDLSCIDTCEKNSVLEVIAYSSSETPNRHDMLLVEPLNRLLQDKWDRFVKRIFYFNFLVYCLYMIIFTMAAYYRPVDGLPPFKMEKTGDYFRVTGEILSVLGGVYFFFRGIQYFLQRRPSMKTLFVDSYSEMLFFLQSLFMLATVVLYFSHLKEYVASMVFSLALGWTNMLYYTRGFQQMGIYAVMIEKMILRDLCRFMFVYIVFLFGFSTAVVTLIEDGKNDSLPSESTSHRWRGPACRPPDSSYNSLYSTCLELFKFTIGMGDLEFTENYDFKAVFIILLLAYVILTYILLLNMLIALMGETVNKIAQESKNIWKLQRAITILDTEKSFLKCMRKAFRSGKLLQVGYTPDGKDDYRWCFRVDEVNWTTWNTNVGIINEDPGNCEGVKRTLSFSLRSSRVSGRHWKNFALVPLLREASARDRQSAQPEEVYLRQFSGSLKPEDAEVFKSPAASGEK

[3] = Half life in Wistar rat at 3 mg/kg, iv; format: ADME, organism-based; design: dose 3 mg/kg, route intravenous; conditions: in vivo
[4] = Clearance in Wistar rat at 3 mg/kg, iv; format: ADME, organism-based; design: dose 3 mg/kg, route intravenous; conditions: in vivo
Procedure, shortened: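 Wistar rats given 3 mg/kg i.v. as a solution in 75% PEG300/25% D5W.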

[5] = biological target: Transient receptor potential cation channel subfamily A member 1 (Mus musculus, UniProt Q8BLA8); experiment: (§2) Antagonist activity at mouse TRPA1 expressed in CHO-TREX cells assessed as inhibition of cinnamaldehyde-induced calcium flux incubated 10 mins prior to cinnamaldehyde addition by FLIPR assay relative to control; format: cell-based; procedure, shortened: as §1
Chain of Transient receptor potential cation channel subfamily A member 1 (Mus musculus, UniProt Q8BLA8) (Q8BLA8 whole entry): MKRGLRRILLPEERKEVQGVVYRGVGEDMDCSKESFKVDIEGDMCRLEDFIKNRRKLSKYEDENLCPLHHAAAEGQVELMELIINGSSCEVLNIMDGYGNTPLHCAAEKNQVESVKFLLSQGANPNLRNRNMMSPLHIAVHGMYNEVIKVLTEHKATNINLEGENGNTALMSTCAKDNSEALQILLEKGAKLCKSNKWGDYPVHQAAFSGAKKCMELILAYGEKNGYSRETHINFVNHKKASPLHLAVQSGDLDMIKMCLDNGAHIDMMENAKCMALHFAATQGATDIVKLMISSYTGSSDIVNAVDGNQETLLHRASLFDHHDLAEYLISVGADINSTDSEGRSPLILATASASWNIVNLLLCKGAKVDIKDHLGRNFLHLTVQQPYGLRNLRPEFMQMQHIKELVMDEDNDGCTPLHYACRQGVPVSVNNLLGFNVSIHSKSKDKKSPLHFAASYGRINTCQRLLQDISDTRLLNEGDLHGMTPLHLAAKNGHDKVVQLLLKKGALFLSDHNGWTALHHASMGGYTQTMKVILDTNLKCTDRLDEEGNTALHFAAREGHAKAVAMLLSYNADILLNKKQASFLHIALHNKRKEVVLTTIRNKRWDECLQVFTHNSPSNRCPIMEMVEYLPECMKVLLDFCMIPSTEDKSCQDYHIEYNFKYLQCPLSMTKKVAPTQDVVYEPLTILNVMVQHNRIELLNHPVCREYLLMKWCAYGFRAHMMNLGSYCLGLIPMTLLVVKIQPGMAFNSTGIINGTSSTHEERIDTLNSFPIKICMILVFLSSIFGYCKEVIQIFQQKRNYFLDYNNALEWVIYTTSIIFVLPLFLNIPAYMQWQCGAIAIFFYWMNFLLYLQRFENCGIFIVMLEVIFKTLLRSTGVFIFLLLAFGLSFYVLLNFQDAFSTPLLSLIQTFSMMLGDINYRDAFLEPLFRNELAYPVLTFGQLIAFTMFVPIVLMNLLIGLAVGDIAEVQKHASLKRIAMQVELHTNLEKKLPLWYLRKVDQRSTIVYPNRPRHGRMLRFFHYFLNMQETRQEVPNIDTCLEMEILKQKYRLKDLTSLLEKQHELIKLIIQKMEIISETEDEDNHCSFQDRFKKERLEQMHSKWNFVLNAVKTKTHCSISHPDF

[6] = biological target: Transient receptor potential cation channel subfamily A member 1 (Mus musculus) (UniProt Q8BLA8); experiment: as §2; format: cell-based; design: concentration or dose not given beside the values; procedure, shortened: as §1
Chain of Transient receptor potential cation channel subfamily A member 1 (Mus musculus) (Q8BLA8 whole entry): as above

[7] = test system: CHO-K1; experiment: Selectivity ratio of IC50 for human TRPV3 expressed in CHOK1 cells to IC50 for human TRPA1 expressed in CHO-TREX cells; format: cell-based
Procedure, shortened: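 Calcium influx was measured by FLIPR in Fluo4-AM-loaded cells: hTRPV3 CHO-K1 challenged with 40 µM 2-APB, and hTRPA1 CHO-TREX (0.5 µg/mL tetracycline) challenged with 30 µM cinnamaldehyde, 2.5 µM AITC or 5 nM dibenzoxazepine carboxamide, all at EC80. Compounds were added 10 min ahead of agonist in HEPES-buffered HBSS with probenecid. Sigmoidal curves were fitted to triplicate means.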

[8] = Volume of distribution at steady state in Wistar rat at 3 mg/kg, iv; format: ADME, organism-based; design: dose 3 mg/kg, route intravenous; conditions: in vivo, read-out: Vdss
[9] = Tmax in Wistar rat at 10 mg/kg, po; format: ADME, organism-based; design: dose 10 mg/kg, route oral; conditions: in vivo
Procedure, shortened: (§3)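 Male Wistar rats dosed orally at 10 mg/kg as a suspension in 0.5% methylcellulose/0.5% Tween80.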

[10] = test system: CHO-K1; experiment: Selectivity ratio of IC50 for human TRPV1 expressed in CHOK1 cells to IC50 for human TRPA1 expressed in CHO-TREX cells; format: cell-based
Procedure, shortened: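 Stable hTRPV1 CHO-K1 and tetracycline-induced (0.5 µg/mL) hTRPA1 CHO-TREX cells were loaded with Fluo4-AM for 90 min at room temperature and read on FLIPR. Antagonist preincubation was 10 min before EC80 agonist: capsaicin 40 nM (TRPV1); cinnamaldehyde 30 µM, AITC 2.5 µM or dibenzoxazepine carboxamide 5 nM (TRPA1). Buffer contained probenecid and BSA. IC50s were fitted from triplicate means of max−min calcium signal.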

[11] = Cmax in Wistar rat at 10 mg/kg, po; format: ADME, organism-based; design: dose 10 mg/kg, route oral; conditions: in vivo; procedure, shortened: as §3
[12] = Oral bioavailability in Wistar rat at 10 mg/kg; format: ADME, organism-based; conditions: in vivo; procedure, shortened: as §3
[13] = biological target: Transient receptor potential cation channel subfamily A member 1 (Rattus norvegicus, UniProt Q6RI86); experiment: (§4) Antagonist activity at rat TRPA1 expressed in CHO-TREX cells assessed as inhibition of cinnamaldehyde-induced calcium flux incubated 10 mins prior to cinnamaldehyde addition by FLIPR assay relative to control; format: cell-based; procedure, shortened: as §1
Chain of Transient receptor potential cation channel subfamily A member 1 (Rattus norvegicus, UniProt Q6RI86) (Q6RI86 whole entry): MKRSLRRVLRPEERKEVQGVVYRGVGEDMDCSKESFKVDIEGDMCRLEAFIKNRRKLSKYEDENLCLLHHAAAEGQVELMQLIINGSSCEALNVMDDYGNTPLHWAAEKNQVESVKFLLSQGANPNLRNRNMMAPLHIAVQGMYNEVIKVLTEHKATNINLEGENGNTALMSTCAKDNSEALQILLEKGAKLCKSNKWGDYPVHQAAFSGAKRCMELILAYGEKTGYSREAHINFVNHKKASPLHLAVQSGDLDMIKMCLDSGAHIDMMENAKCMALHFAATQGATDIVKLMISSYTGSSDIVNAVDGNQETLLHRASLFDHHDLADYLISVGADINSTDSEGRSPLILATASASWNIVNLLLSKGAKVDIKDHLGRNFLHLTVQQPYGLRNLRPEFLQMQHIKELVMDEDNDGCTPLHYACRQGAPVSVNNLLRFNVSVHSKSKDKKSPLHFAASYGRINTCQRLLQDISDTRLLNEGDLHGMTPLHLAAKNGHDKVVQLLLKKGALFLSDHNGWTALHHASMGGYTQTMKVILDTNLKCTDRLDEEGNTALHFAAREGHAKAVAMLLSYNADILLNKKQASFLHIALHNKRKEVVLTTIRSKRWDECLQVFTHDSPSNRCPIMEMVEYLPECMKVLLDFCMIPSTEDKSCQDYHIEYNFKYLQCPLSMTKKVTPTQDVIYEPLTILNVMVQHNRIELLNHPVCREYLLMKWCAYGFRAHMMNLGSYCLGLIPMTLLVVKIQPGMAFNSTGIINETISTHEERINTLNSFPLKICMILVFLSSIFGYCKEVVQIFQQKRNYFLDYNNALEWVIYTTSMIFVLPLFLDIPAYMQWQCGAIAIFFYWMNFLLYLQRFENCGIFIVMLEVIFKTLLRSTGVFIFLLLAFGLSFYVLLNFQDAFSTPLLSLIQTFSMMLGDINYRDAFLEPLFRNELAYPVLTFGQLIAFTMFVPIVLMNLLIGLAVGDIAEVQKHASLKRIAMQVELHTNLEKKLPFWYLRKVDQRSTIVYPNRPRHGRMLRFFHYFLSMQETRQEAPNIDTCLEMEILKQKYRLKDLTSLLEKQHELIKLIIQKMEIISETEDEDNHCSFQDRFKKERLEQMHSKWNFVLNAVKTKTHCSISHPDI

[14] = biological target: Transient receptor potential cation channel subfamily A member 1 (Rattus norvegicus) (UniProt Q6RI86); experiment: as §4; format: cell-based; design: concentration or dose not given beside the values; procedure, shortened: as §1
Chain of Transient receptor potential cation channel subfamily A member 1 (Rattus norvegicus) (Q6RI86 whole entry): as above

[15] = biological target: T1, Transient receptor potential cation channel subfamily V member 3 (Homo sapiens, UniProt Q8NET8); experiment: (§5) Antagonist activity at human TRPV3 expressed in CHOK1 cells assessed as inhibition of 2-APB-induced calcium flux incubated 10 mins prior to 2-APB addition by FLIPR assay relative to control; format: cell-based, CHO-K1
T1 sequence (Q8NET8 whole entry): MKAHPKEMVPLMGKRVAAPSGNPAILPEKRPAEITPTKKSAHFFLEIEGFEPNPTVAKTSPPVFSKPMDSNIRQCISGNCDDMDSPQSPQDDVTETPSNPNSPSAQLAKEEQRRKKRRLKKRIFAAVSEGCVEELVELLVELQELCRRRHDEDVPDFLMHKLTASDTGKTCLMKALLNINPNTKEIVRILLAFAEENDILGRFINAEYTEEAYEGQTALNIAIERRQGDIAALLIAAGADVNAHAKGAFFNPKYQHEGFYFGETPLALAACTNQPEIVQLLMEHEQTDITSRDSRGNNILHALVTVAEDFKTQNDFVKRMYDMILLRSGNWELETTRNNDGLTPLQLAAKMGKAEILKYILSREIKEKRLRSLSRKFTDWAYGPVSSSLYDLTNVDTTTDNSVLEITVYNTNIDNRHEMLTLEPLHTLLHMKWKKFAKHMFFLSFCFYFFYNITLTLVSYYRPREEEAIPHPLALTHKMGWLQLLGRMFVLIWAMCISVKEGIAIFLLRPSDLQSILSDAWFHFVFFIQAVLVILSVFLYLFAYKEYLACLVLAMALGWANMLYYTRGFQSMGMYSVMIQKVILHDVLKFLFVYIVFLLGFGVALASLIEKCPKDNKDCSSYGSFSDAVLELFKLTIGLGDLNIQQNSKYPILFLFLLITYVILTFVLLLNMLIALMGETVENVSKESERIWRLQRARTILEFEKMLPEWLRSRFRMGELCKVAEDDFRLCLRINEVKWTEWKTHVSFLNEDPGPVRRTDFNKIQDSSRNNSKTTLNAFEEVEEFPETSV

[16] = biological target: T2, Transient receptor potential cation channel subfamily V member 3 (Homo sapiens) (UniProt Q8NET8); experiment: as §5; format: cell-based; design: concentration or dose not given beside the values; conditions: CHO-K1
T2 sequence (whole entry): T1 sequence (Q8NET8 whole entry)

[17] = biological target: Transient receptor potential cation channel subfamily M member 8 (Homo sapiens, UniProt Q7Z2W7); experiment: Antagonist activity at human TRPM8 expressed in CHOK1 cells assessed as inhibition of menthol-induced calcium flux incubated 10 mins prior to menthol addition by FLIPR assay relative to control; format: cell-based, CHO-K1; conditions: for inhibition: CHO-K1
[18] = AUC in Wistar rat at 10 mg/kg, po; format: ADME, organism-based; design: dose 10 mg/kg, route oral; conditions: plasma; procedure, shortened: as §3
[19] = test system: CHO-K1; experiment: Selectivity ratio of IC50 for human TRPM8 expressed in CHOK1 cells to IC50 for human TRPA1 expressed in CHO-TREX cells; format: cell-based
Procedure, shortened: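 FLIPR calcium-flux antagonist assays with Fluo4-AM loading (90 min, room temperature) in HBSS/20 mM HEPES/2.5 mM probenecid/0.1% BSA. Compound added 10 min before agonist at EC80: 40 µM menthol for CHO-K1 hTRPM8; for tetracycline-induced (0.5 µg/mL) CHO-TREX hTRPA1, 30 µM cinnamaldehyde, 2.5 µM AITC or 5 nM dibenzoxazepine carboxamide. Response is maximum minus minimum. IC50s come from sigmoidal fits of triplicate means.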

CC(C)c1ccccc1-c1ccc2[nH]ncc2c1
IC50 [1]: 514 nM | inhibition [1]: 93%

Fc1cccc(-c2ccc3[nH]ncc3c2)c1C(F)(F)F
IC50 [1]: 8900 nM | inhibition [1]: 97%

FC(F)(F)c1ccccc1-c1cc2cn[nH]c2cc1C1CC1
IC50 [1]: 61 nM | inhibition [1]: 99%

CCc1cc2[nH]ncc2cc1-c1ccccc1C(F)(F)F
IC50 [1]: 50 nM | inhibition [1]: 100%

CNC(=O)c1cc2[nH]ncc2cc1-c1ccccc1C(F)(F)F
IC50 [1]: > 30000 nM

Cc1cc(-c2ccccc2C(F)(F)F)cc2cn[nH]c12
IC50 [1]: 6720 nM | inhibition [1]: 98%

CC(C)c1cc2[nH]ncc2cc1-c1ccccc1C(F)(F)F
IC50 [1]: 25400 nM | inhibition [1]: 59%

N#Cc1ccccc1-c1ccc2[nH]ncc2c1
IC50 [1]: 1290 nM | inhibition [1]: 91%

c1ccc(-c2ccc3[nH]ncc3c2)cc1
IC50 [1]: > 30000 nM

FC(F)(F)c1ccccc1-c1cc2cn[nH]c2cc1Cl
IC50 [2]: 16700 nM | inhibition [2]: 70% | half-life [3]: 3.4 h | clearance [4]: 13.6 mL/min/kg | IC50 [5]: 94 nM | inhibition [6]: 100% | Ratio IC50 [7]: > 100 | IC50 [1]: 24 nM | inhibition [1]: 98% | Vd [8]: 1.65 L/kg | Tmax [9]: 0.5 h | Ratio IC50 [10]: > 100 | Cmax [11]: 6.05 µM | bioavailability [12]: 63% | IC50 [13]: 169 nM | inhibition [14]: 98% | IC50 [15]: > 30000 nM | inhibition [16]: 0% | IC50 [17]: 17100 nM | inhibition [17]: 71% | AUC [18]: 26.2 µM·h | Ratio IC50 [19]: > 100

Fc1ccccc1-c1ccc2[nH]ncc2c1
IC50 [1]: 3950 nM | inhibition [1]: 68%

CC(C)(C)c1ccccc1-c1ccc2[nH]ncc2c1
IC50 [1]: 3400 nM | inhibition [1]: 96%

CC(C)Oc1cc2[nH]ncc2cc1-c1ccccc1C(F)(F)F
IC50 [1]: 970 nM | inhibition [1]: 97%

N#Cc1cc2[nH]ncc2cc1-c1ccccc1C(F)(F)F
IC50 [1]: 129 nM | inhibition [1]: 100%

Fc1cc2[nH]ncc2cc1-c1ccccc1C(F)(F)F
IC50 [1]: 48 nM | inhibition [1]: 98%

CCc1ccccc1-c1ccc2[nH]ncc2c1
IC50 [1]: 584 nM | inhibition [1]: 96%

Cc1ccccc1-c1ccc2[nH]ncc2c1
IC50 [1]: 7810 nM | inhibition [1]: 78%

Fc1ccc(-c2ccc3[nH]ncc3c2)c(C(F)(F)F)c1
IC50 [1]: 30000 nM

FC(F)Oc1cc2[nH]ncc2cc1-c1ccccc1C(F)(F)F
IC50 [1]: 50 nM | inhibition [1]: 98%

FC(F)c1cc2[nH]ncc2cc1-c1ccccc1C(F)(F)F
IC50 [1]: 103 nM | inhibition [1]: 100%

Fc1c(-c2ccccc2C(F)(F)F)ccc2[nH]ncc12
IC50 [1]: 296 nM | inhibition [1]: 97%

CCOc1cc2[nH]ncc2cc1-c1ccccc1C(F)(F)F
IC50 [1]: 39 nM | inhibition [1]: 97%

FC(F)(F)Oc1cc2[nH]ncc2cc1-c1ccccc1C(F)(F)F
IC50 [2]: 11500 nM | inhibition [2]: 78% | IC50 [5]: 254 nM | inhibition [6]: 100% | Ratio IC50 [7]: > 100 | IC50 [1]: 36 nM | inhibition [1]: 99% | Ratio IC50 [10]: > 100 | IC50 [13]: 627 nM | inhibition [14]: 100% | IC50 [15]: > 30000 nM | inhibition [16]: 22% | IC50 [17]: 6400 nM | inhibition [17]: 100% | Ratio IC50 [19]: > 100

FC(F)c1ccccc1-c1ccc2[nH]ncc2c1
IC50 [1]: 2200 nM | inhibition [1]: 93%

Clc1ccccc1-c1ccc2[nH]ncc2c1
IC50 [1]: 1230 nM | inhibition [1]: 91%

Fc1cccc(C(F)(F)F)c1-c1ccc2[nH]ncc2c1
IC50 [1]: 1230 nM | inhibition [1]: 95%

Cn1ncc2cc(-c3ccccc3C(F)(F)F)ccc21
IC50 [1]: 7410 nM | inhibition [1]: 98%

COCc1cc2[nH]ncc2cc1-c1ccccc1C(F)(F)F
IC50 [1]: 142 nM | inhibition [1]: 97%

Fc1ccc(C(F)(F)F)c(-c2ccc3[nH]ncc3c2)c1
IC50 [1]: 306 nM | inhibition [1]: 98%

Cc1n[nH]c2ccc(-c3ccccc3C(F)(F)F)cc12
IC50 [1]: 3090 nM | inhibition [1]: 83%

FC(F)(F)Oc1ccccc1-c1ccc2[nH]ncc2c1
IC50 [1]: 3430 nM | inhibition [1]: 97%
